A short description of data set [1]: Cytotoxicity against BALB/c mouse splenocytes at 30 uM after 48 hrs by MTT assay. Type of data set: cell-based, Splenocyte. The settings on record: read-out: INH. The method, boiled down: (§1)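 BALB/c spleen single-cell suspension, erythrocytes depleted with Tris-buffered NH4Cl (0.155 M NH4Cl, 16.5 mM Tris, pH 7.2). Cells cultured in RPMI-1640 with 10% FBS and compound diluted from DMSO stock (0.1% DMSO in control). Medium-alone cells served as control. MTT (5 mg/mL) added 4 h before end of culture, then SDS/DMF lysis buffer (pH 7.2) for 6 h. Absorbance read at 570 nm and growth inhibition % calculated.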
For orientation: Formazan colour is commonly taken as a measure of viable cells.

Data set [2] in a line: Immunosuppressive activity in BALB/c mouse splenocytes assessed as inhibition of concanavalin A-induced cell proliferation at 10 uM after 48 hrs by MTT assay. Type of data set: functional. Conditions: Splenocyte. The method, boiled down: (§2)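 Spleen cells (5 × 10⁵) from male BALB/c mice aged 6–8 weeks, erythrocytes lysed, stimulated with ConA 5 μg/mL in RPMI-1640/10% FBS. Compounds diluted from DMSO stock. ConA-stimulated cells used as control. Proliferation read by MTT added 4 h before end of culture, SDS/DMF lysis for 6 h, absorbance at 570 nm.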

Data set [3] is described as follows: Cytotoxicity against BALB/c mouse splenocytes at 100 uM after 48 hrs by MTT assay. Conditions: read-out: INH. Type of data set: cell-based, Splenocyte. An outline of the steps: as §1
Data set [4] can be described thus: Immunosuppressive activity in BALB/c mouse splenocytes assessed as inhibition of concanavalin A-induced cell proliferation at 100 uM after 48 hrs by MTT assay. The format is functional. Conditions: Splenocyte. An outline of the steps: as §2
Data set [5] is described as follows: Immunosuppressive activity in BALB/c mouse splenocytes assessed as inhibition of concanavalin A-induced cell proliferation at 30 uM after 48 hrs by MTT assay. Type of data set: functional. The settings on record: Splenocyte. An outline of the steps:
as §2

A short description of data set [6]: Cytotoxicity against BALB/c mouse splenocytes at 10 uM after 48 hrs by MTT assay. Conditions: read-out: INH. The format is cell-based, Splenocyte. An outline of the steps: as §1

As a reminder, the inhibition is the change of the read-out against control, counted positive when it falls. With `COc1cc(OC)c2c(O[C@@H]3OC[C@@H](O)[C@H](O)[C@H]3O)ccnc2c1`, the cytotoxicity at 48 h, 30 µM in data set [1] came out at 9.1%. Moreover, the inhibition at 10 µM in data set [2] came out at 10.3%. Also, the cytotoxicity at 48 h, 100 µM in data set [3] came out at 11.2%. In addition, the inhibition at 100 µM in data set [4] was 41%. For the same compound, the inhibition at 30 µM in data set [5] was 14.9%. Besides, the cytotoxicity at 48 h, 10 µM in data set [6] amounted to 6.9%.
For the compound `COc1cc(OC)c2c(O[C@@H]3O[C@H](CO)[C@@H](O)[C@H](O)[C@H]3O)ccnc2c1`, the cytotoxicity at 48 h, 30 µM in data set [1] turned out to be 9.1%. The inhibition at 10 µM in data set [2] worked out at 3.6%. Moreover, the cytotoxicity at 48 h, 100 µM in data set [3] came to 9.5%. Moreover, in data set [4], the inhibition at 100 µM is 20.4%. Moreover, the inhibition at 30 µM in data set [5] was found to be 6%. For the same compound, in data set [6], the cytotoxicity at 48 h, 10 µM came out at 7.6%.
Consider `COc1cc(OC)c2c(OC(=O)c3cc([N+](=O)[O-])cc([N+](=O)[O-])c3)ccnc2c1`, for which, in data set [1], the cytotoxicity at 48 h, 30 µM came to 9.5%. Further, the inhibition at 10 µM in data set [2] worked out at 6.3%. Moreover, in data set [3], the cytotoxicity at 48 h, 100 µM was 13.4%. Also, in data set [4], the inhibition at 100 µM was 5.6%. In data set [5], the inhibition at 30 µM came out at 5.1%. For the same compound, in data set [6], the cytotoxicity at 48 h, 10 µM stood at 3.4%.
Turning to `O=c1cc[nH]c2cc(O)cc(O)c12`, in data set [1], the cytotoxicity at 48 h, 30 µM amounted to 10.9%. The inhibition at 10 µM in data set [2] was -0.9%. Further, in data set [3], the cytotoxicity at 48 h, 100 µM came to 8.6%. Moreover, the inhibition at 100 µM in data set [4] stood at 18%. Further, the inhibition at 30 µM in data set [5] amounted to 1.7%. Besides, the cytotoxicity at 48 h, 10 µM in data set [6] turned out to be 1.8%.
Take `COc1cc(OC)c2c(=O)cc[nH]c2c1`: the cytotoxicity at 48 h, 30 µM in data set [1] is 7.8%. Besides, in data set [2], the inhibition at 10 µM was determined as 0.1%. The cytotoxicity at 48 h, 100 µM in data set [3] was determined as 7.5%. In data set [4], the inhibition at 100 µM amounted to 12.3%. Moreover, in data set [5], the inhibition at 30 µM was 3.7%. Besides, the cytotoxicity at 48 h, 10 µM in data set [6] came to 6.1%.
Turning to `COc1cc(OC)c2c(OC(=O)c3ccc(Cl)cc3Cl)ccnc2c1`, the cytotoxicity at 48 h, 30 µM in data set [1] is 20.8%. The inhibition at 10 µM in data set [2] was 35.3%. In data set [3], the cytotoxicity at 48 h, 100 µM worked out at 22.7%. Besides, in data set [4], the inhibition at 100 µM turned out to be 79.2%. In addition, the inhibition at 30 µM in data set [5] turned out to be 62.3%. For the same compound, the cytotoxicity at 48 h, 10 µM in data set [6] was determined as 16.5%.
Take `COc1cc(OC)c2c(OC(=O)c3cccc(Br)c3)ccnc2c1`: the cytotoxicity at 48 h, 30 µM in data set [1] is 1.7%. The inhibition at 10 µM in data set [2] worked out at 16.9%. Further, in data set [3], the cytotoxicity at 48 h, 100 µM worked out at 21%. The inhibition at 100 µM in data set [4] amounted to 91%. In addition, the inhibition at 30 µM in data set [5] came to 48.8%. Moreover, the cytotoxicity at 48 h, 10 µM in data set [6] worked out at 1.7%.
Take `COc1cc(OC)c2c(OC(=O)c3cccc(I)c3)ccnc2c1`: the cytotoxicity at 48 h, 30 µM in data set [1] was 5.6%. The inhibition at 10 µM in data set [2] turned out to be 24.7%. Also, the cytotoxicity at 48 h, 100 µM in data set [3] amounted to 11.6%. Further, the inhibition at 100 µM in data set [4] amounted to 85.2%. Besides, the inhibition at 30 µM in data set [5] turned out to be 50.5%. The cytotoxicity at 48 h, 10 µM in data set [6] turned out to be 3%.
For the compound `COc1cc(OC)c2c(OC(=O)c3ccccc3)ccnc2c1`, the cytotoxicity at 48 h, 30 µM in data set [1] is 4.6%. In addition, in data set [2], the inhibition at 10 µM worked out at 6.2%. Further, in data set [3], the cytotoxicity at 48 h, 100 µM turned out to be 7.7%. In data set [4], the inhibition at 100 µM came out at 35.4%. The inhibition at 30 µM in data set [5] was 13.1%. Moreover, the cytotoxicity at 48 h, 10 µM in data set [6] turned out to be 0%.
In the case of `Cc1cc(=O)c2c(O)cc(O)cc2[nH]1`, the cytotoxicity at 48 h, 30 µM in data set [1] was determined as 9.9%. Besides, the inhibition at 10 µM in data set [2] was 7.5%. For the same compound, in data set [3], the cytotoxicity at 48 h, 100 µM worked out at 11.2%. In addition, in data set [4], the inhibition at 100 µM was determined as 26.7%. Also, the inhibition at 30 µM in data set [5] stood at 4.4%. The cytotoxicity at 48 h, 10 µM in data set [6] amounted to 9.1%.
Turning to `COc1cc(OC)c2c(OC(=O)c3ccccc3F)ccnc2c1`, the cytotoxicity at 48 h, 30 µM in data set [1] came to 12.8%. The inhibition at 10 µM in data set [2] amounted to 9.3%. Besides, the cytotoxicity at 48 h, 100 µM in data set [3] is 19.5%. For the same compound, the inhibition at 100 µM in data set [4] is 31%. In addition, the inhibition at 30 µM in data set [5] amounted to 14.3%. Further, the cytotoxicity at 48 h, 10 µM in data set [6] was found to be 7.7%.
As for `COc1cc(OC)c2c(OC(=O)c3cc(Cl)cc(Cl)c3)ccnc2c1`, the cytotoxicity at 48 h, 30 µM in data set [1] stood at 10.7%. Also, the inhibition at 10 µM in data set [2] stood at 3.9%. For the same compound, the cytotoxicity at 48 h, 100 µM in data set [3] is 7.2%. In addition, in data set [4], the inhibition at 100 µM was 7.9%. Moreover, the inhibition at 30 µM in data set [5] amounted to 5.1%. Further, the cytotoxicity at 48 h, 10 µM in data set [6] turned out to be 3.4%.
Turning to `COc1cc(OC)c2c(OC(=O)c3ccccc3)cc(C)nc2c1`, the cytotoxicity at 48 h, 30 µM in data set [1] is -0.2%. Moreover, the inhibition at 10 µM in data set [2] was determined as 5.7%. In data set [3], the cytotoxicity at 48 h, 100 µM was 13.7%. Besides, the inhibition at 100 µM in data set [4] amounted to 81.5%. The inhibition at 30 µM in data set [5] was found to be 34.8%. Further, the cytotoxicity at 48 h, 10 µM in data set [6] was -7.6%.
For `CCCCC(=O)Oc1ccnc2cc(OC)cc(OC)c12`, the cytotoxicity at 48 h, 30 µM in data set [1] came to 10.5%. In addition, the inhibition at 10 µM in data set [2] is 4.1%. Besides, the cytotoxicity at 48 h, 100 µM in data set [3] is 9.4%. Also, the inhibition at 100 µM in data set [4] worked out at 13.9%. In data set [5], the inhibition at 30 µM was 5.3%. Also, the cytotoxicity at 48 h, 10 µM in data set [6] stood at 4.5%.
As for `COc1cc(OC)c2c(OC(=O)c3cccc([N+](=O)[O-])c3)ccnc2c1`, in data set [1], the cytotoxicity at 48 h, 30 µM was determined as 8.1%. Moreover, in data set [2], the inhibition at 10 µM is 18.8%. For the same compound, the cytotoxicity at 48 h, 100 µM in data set [3] came to 12.2%. In data set [4], the inhibition at 100 µM is 82.8%. Further, the inhibition at 30 µM in data set [5] was determined as 42%. Also, in data set [6], the cytotoxicity at 48 h, 10 µM stood at 3.3%.
As to `COc1cc(OC)c2c(OC(=O)c3cc(Br)cc(Br)c3)ccnc2c1`, the cytotoxicity at 48 h, 30 µM in data set [1] amounted to 9.4%. The inhibition at 10 µM in data set [2] was 6.4%. Besides, the cytotoxicity at 48 h, 100 µM in data set [3] came out at 6.3%. In data set [4], the inhibition at 100 µM is 12.1%. Also, the inhibition at 30 µM in data set [5] stood at 10%. Further, the cytotoxicity at 48 h, 10 µM in data set [6] came out at 5.5%.
Take `COc1cc(OC)c2c(OC(=O)c3ccc(I)cc3)ccnc2c1`: the cytotoxicity at 48 h, 30 µM in data set [1] turned out to be 6.6%. In addition, in data set [2], the inhibition at 10 µM was 26.4%. Besides, in data set [3], the cytotoxicity at 48 h, 100 µM is 23.4%. Moreover, the inhibition at 100 µM in data set [4] was 91.3%. In data set [5], the inhibition at 30 µM is 47.2%. Moreover, in data set [6], the cytotoxicity at 48 h, 10 µM is 6%.
Regarding `COc1cc(OC)c2c(OC(=O)c3cccc(Cl)c3)ccnc2c1`, the cytotoxicity at 48 h, 30 µM in data set [1] was determined as 9.4%. For the same compound, the inhibition at 10 µM in data set [2] is 20.6%. Further, the cytotoxicity at 48 h, 100 µM in data set [3] came out at 12.2%. In data set [4], the inhibition at 100 µM came to 90.8%. Moreover, in data set [5], the inhibition at 30 µM was 42%. Further, the cytotoxicity at 48 h, 10 µM in data set [6] is 3.1%.
As for `COc1ccc(C(=O)Oc2ccnc3cc(OC)cc(OC)c23)cc1`, the cytotoxicity at 48 h, 30 µM in data set [1] was found to be 11.3%. Also, in data set [2], the inhibition at 10 µM was found to be 7.8%. Further, in data set [3], the cytotoxicity at 48 h, 100 µM turned out to be 13.4%. In addition, the inhibition at 100 µM in data set [4] was 17.7%. Also, in data set [5], the inhibition at 30 µM amounted to 11%. Also, in data set [6], the cytotoxicity at 48 h, 10 µM was determined as 8.2%.
For `COc1cc(OC)c2c(=O)cc(C)[nH]c2c1`, the cytotoxicity at 48 h, 30 µM in data set [1] was 14.7%. In addition, the inhibition at 10 µM in data set [2] is 15.9%. Moreover, the cytotoxicity at 48 h, 100 µM in data set [3] stood at 23.6%. For the same compound, the inhibition at 100 µM in data set [4] was 57.2%. The inhibition at 30 µM in data set [5] was 35.4%. Moreover, the cytotoxicity at 48 h, 10 µM in data set [6] stood at 6.5%.
Regarding `COc1cc(OC)c2c(OC(=O)c3ccccc3OC)ccnc2c1`, the cytotoxicity at 48 h, 30 µM in data set [1] was 17.6%. Further, the inhibition at 10 µM in data set [2] was 11.3%. Further, the cytotoxicity at 48 h, 100 µM in data set [3] turned out to be 47.9%. Besides, the inhibition at 100 µM in data set [4] amounted to 85.3%. Also, the inhibition at 30 µM in data set [5] stood at 35.2%. Also, the cytotoxicity at 48 h, 10 µM in data set [6] came out at 10.3%.

The values above are taken from ChEMBL document CHEMBL1154117, “Synthesis and evaluation of a novel series of quinoline derivatives with immunosuppressive activity” (Bioorg Med Chem, 2009).
